Experimental data taken from PubChem BioAssay.
Results filed as inconclusive are left out.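 Rule for the calls, unless noted: active = viability increase at or above a cutoff of the median across tested compounds plus 3 SD (cut at about 8.5% in these data, passing the limit was not always enough); inconclusive = some gains above the cutoff, reason not given; inactive = the rest.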

Key:
[1] = S. cerevisiae growth inhibition in permissive medium (OD615), pilot counter-assay for S. cerevisiae lifespan shortening project, permissive growth control (AID 705;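 active = growth inhibition above 25% in both replicates, a cutoff set 3 SD above the mean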); conditions: OD615, 24 h, at 10 µM, active compounds read high
In short: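 Timing: 24 h exposure, 30 °C / Material: Saccharomyces cerevisiae strain carrying genetically modified DeaD replicative-lifespan system / Signal: OD at 615 nm / Compound: 10 µM single dose, 0.25% DMSO / Medium: SC raffinose/galactose permissive medium / Evaluation: reduction in yeast growth (OD615)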

[2] = S. cerevisiae growth inhibition in restrictive medium, OD615, pilot screen, restrictive growth control, yeast lifespan reduction project (AID 706;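 active = growth inhibition above a set limit, 3 SD over mean compound inhibition, in both replicates, cut at about 43% in these data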;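 note: modified DeaD lifespan yeast strain shifted to restrictive glucose medium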); conditions: OD615, 48 h, at 10 µM, active compounds read high
In short: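 System: Engineered S. cerevisiae DeaD strain | Detection: OD615 | Buffer or medium: CSMM-D glucose medium | Doses: 10 µM compound, 0.25% DMSO | Timing: 4 h pre-growth plus 48 h compound exposure, 30 °C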

[3] = doxorubicin toxicity protection in MRP-1 cells – H69AR cells, CellTiter-Glo, duplicate, MRP-1 activator project, pilot screen (AID 807); conditions: H69AR viability with doxorubicin, CellTiter-Glo luminescence; at 10 µM; active compounds read high;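 note: compound pretreatment 18-22 h then 72 h combined with doxorubicin; 0% = doxorubicin alone and 100% = vehicle without doxorubicin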
[4] = viability of HCT116 without oncogenic beta-catenin – human colon tumor cells, pilot screen (AID 823;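 active = cell viability at or below a set limit in both duplicate runs, the limit being the all-compound median minus 4 SD, cut at about 23% in these data, passing the limit was not always enough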;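 note: 0% = wells killed by 20 µM Hyamine and 100% = untreated DMSO cell wells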); conditions: HCT116 beta-catenin knockout viability, CellTiter-Glo, 60 h; at 10 µM; active compounds read low
[5] = viability of PTEN-null HCT116 cells – cell-based, HCT116 clonal line, CellTiter-Glo, pilot screen (AID 824;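 active = viability at or below 27.92% in each of two runs, the all-compound median minus 4 SD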;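 note: 0% = 20 µM Hyamine control and 100% = vehicle cell control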); conditions: HCT116 PTEN-deleted viability, 60 h, at 10 µM, active compounds read low
[6] = RAM pathway blockade in budding yeast – dse1pr::URA3 reporter, 5-FOA selection, pilot screen (AID 869;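 active = inhibition over a set limit, the all-compound mean plus 3 SD, in both replicate runs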;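 note: 0% = DMSO wells with no growth and 100% = 10 µM 1-NA-PP1 with full growth; RAM network block rescues cells from 5-FOA so hits raise OD615 growth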); conditions: S. cerevisiae dse1pr::URA3 5-FOA growth, OD615, 2 d; at 10 µM; active compounds read high; strain carries analog-sensitive mutant Cbk1 kinase
[7] = RAM signaling pathway blockade in yeast – S. cerevisiae, Pdr1DBD-CYC8 efflux-inhibited sensitized strain, primary screen (AID 1298;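 active = RAM network inhibition above 8.4% in each of two replicates, 3 SD over the compound average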;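 note: 0% = DMSO untreated cells without growth and 100% = 10 µM 1-NA-PP1 full growth; higher means more yeast growth rescued from 5-FOA killing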); conditions: S. cerevisiae cbk1-as DSE1-URA3 strain, 5-FOA growth OD615, 2 d; at 50 µM; active compounds read high

O=C(NCc1ccccn1)c1cc2ccccn2n1
inactive: growth inhibition [1] -2.5% | growth inhibition [2] 0.82% | viability increase [3] -0.01% | viability [4] 104% | viability [5] 102% | inhibition [6] 0.245% | RAM network inhibition [7] 3.25%

COc1cccc(C(=O)Nc2nnc(-c3ccc(F)cc3)o2)c1
inactive: growth inhibition [1] -12.2% | growth inhibition [2] -0.875% | viability increase [3] -3.38% | viability [4] 29% | viability [5] 32% | inhibition [6] 0.4% | RAM network inhibition [7] 0.21%

CCOc1ccccc1C1CC(c2ccc(Cl)cc2)Nc2nc(N)nn21 (configuration not stated)
inactive: growth inhibition [1] 0.515% | growth inhibition [2] 23% | viability increase [3] 1.4% | viability [4] 66.3% | viability [5] 77.6% | inhibition [6] -0.11% | RAM network inhibition [7] 1.24%

CC(=O)Oc1cccc(N2C(=O)C3CC=C(Cl)CC3C2=O)c1 (configuration not stated)
inactive: growth inhibition [1] -5.15% | growth inhibition [2] -22.9% | viability increase [3] -0.7% | viability [4] 89.6% | viability [5] 87.9% | inhibition [6] 2.81% | RAM network inhibition [7] 1.87%

CN(C)S(=O)(=O)N1CCC(Cc2ccccc2)CC1
inactive: growth inhibition [1] -9.73% | growth inhibition [2] 3.98% | viability increase [3] -0.78% | viability [4] 85.3% | viability [5] 85% | inhibition [6] -0.275% | RAM network inhibition [7] 1.8%

COc1cc(Br)cc(-c2nc3c(c(=O)[nH]c(=O)n3Cc3ccccc3)n2C)c1O
inactive: growth inhibition [1] 3.34% | growth inhibition [2] -0.8% | viability increase [3] -1.31% | viability [4] 89.6% | viability [5] 87.6% | inhibition [6] 2.02% | RAM network inhibition [7] 3.23%

COc1cccc(C2CC(=O)NC(SC)=C2C#N)c1 (configuration not stated)
inactive: growth inhibition [1] -1.85% | growth inhibition [2] -4.75% | viability increase [3] -2.47% | viability [4] 98.7% | viability [5] 95.7% | inhibition [6] -0.015% | RAM network inhibition [7] 2.87%

Cc1sc2nc(SCC(=O)N(CCO)CCO)n(C3CCCCC3)c(=O)c2c1C
inactive: growth inhibition [1] -10.3% | growth inhibition [2] 0.44% | viability increase [3] -2.54% | viability [4] 99% | viability [5] 104% | inhibition [6] 2.33% | RAM network inhibition [7] 10.7%

CCOC(=O)N1CCC(NC(=O)Cn2cc3c(n2)CCCC3)CC1
inactive: growth inhibition [1] -1.57% | growth inhibition [2] -0.65% | viability increase [3] -3.35% | viability [4] 107% | viability [5] 92.5% | inhibition [6] 2.6% | RAM network inhibition [7] 2.81%

C=C(C)CSc1nnc(-c2cccc(Cl)c2)n1N
inactive: growth inhibition [1] 3.94% | growth inhibition [2] 14.4% | viability increase [3] 0.23% | viability [4] 95.9% | viability [5] 91.5% | inhibition [6] 1.77% | RAM network inhibition [7] -0.48%

COC(=O)C1(C)Nc2ccccc2C(=O)N1c1ccccc1OC (configuration not stated)
inactive: growth inhibition [1] -17% | growth inhibition [2] -23.6% | viability increase [3] -0.77% | viability [4] 103% | viability [5] 88.5% | inhibition [6] 1.97% | RAM network inhibition [7] 5.8%

CCCCn1c(CCCNC(=O)CC)nc2ccccc21
inactive: growth inhibition [1] 0.535% | growth inhibition [2] -5.98% | viability increase [3] -4.51% | viability [4] 94.2% | viability [5] 85.8% | inhibition [6] 1.65% | RAM network inhibition [7] 4.06%

Cn1ccnc1SCC(=O)c1cc2ccccc2o1
inactive: growth inhibition [1] -6.64% | growth inhibition [2] -0.315% | viability increase [3] -2.52% | viability [4] 95.7% | viability [5] 99.4% | inhibition [6] 0.57% | RAM network inhibition [7] 1.04%

COc1ccc(N(CC(=O)Nc2ccc(C)cn2)S(=O)(=O)c2c(C)nn(C)c2C)cc1
inactive: growth inhibition [1] -17.5% | growth inhibition [2] -9.45% | viability increase [3] -1.95% | viability [4] 97.5% | viability [5] 96.2% | inhibition [6] 0.055% | RAM network inhibition [7] 5.27%

O=C1CC(c2ccccc2)C(C(=O)Nc2ccccc2F)N1 (configuration not stated)
inactive: growth inhibition [1] -17.2% | growth inhibition [2] 2% | viability increase [3] -0.74% | viability [4] 104% | viability [5] 99.3% | inhibition [6] 0.81% | RAM network inhibition [7] 4.18%

C=CCN1C(=Nc2ccccc2)SC/C1=C\C(=O)OC
inactive: growth inhibition [1] -14.6% | growth inhibition [2] -4.42% | viability increase [3] -2.34% | viability [4] 89% | viability [5] 89.8% | inhibition [6] 0.81% | RAM network inhibition [7] 6.77%
